ChEMBL document CHEMBL1135620, “Cyclosporins: structure-activity relationships for the inhibition of the human FPR1 formylpeptide receptor” (J Med Chem, 2002)

target: T1, fMet-Leu-Phe receptor (Homo sapiens) (UniProt P21462); test: Inhibitory activity against Human formylpeptide receptor (FPR) of human leukemia HL-60 cells; format: cell-based
T1 sequence (whole entry): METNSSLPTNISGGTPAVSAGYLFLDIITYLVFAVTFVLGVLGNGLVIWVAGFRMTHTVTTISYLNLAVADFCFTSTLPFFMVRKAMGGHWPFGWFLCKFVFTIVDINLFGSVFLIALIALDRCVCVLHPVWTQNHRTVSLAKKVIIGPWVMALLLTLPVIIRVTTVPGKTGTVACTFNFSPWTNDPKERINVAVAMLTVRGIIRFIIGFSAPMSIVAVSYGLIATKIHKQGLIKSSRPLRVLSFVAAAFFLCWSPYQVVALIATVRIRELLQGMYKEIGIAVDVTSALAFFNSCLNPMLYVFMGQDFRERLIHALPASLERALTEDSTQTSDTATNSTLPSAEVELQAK
Procedure, shortened: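 HL-60 cells differentiated 48 h with 0.2 mM dibutyryl cAMP, washed, then treated with 5 μM cytochalasin B (5–10 min, 37 °C). Stimulated 10 min with 30 nM f-MLF. N-acetyl-β-D-glucosaminidase release read at 410 nm on p-nitrophenyl substrate after spontaneous-release subtraction. Duplicate wells; IC20/IC50 as mean ± SD of independent experiments.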

Point of comparison: `C/C=C/C[C@@H](C)[C@@H](O)[C@H]1C(=O)N[C@@H](CCC)C(=O)N(C)CC(=O)N(C)[C@H](CC(C)C)C(=O)N[C@H](C(C)C)C(=O)N(C)[C@H](CC(C)C)C(=O)N[C@@H](C)C(=O)N[C@H](C)C(=O)N[C@@H](CC(C)C)C(=O)N(C)[C@@H](CC(C)C)C(=O)N(C)[C@@H](C(C)C)C(=O)N1C`, IC20 2100 nM. Against it:
- CC(C)C[C@@H]1NC(=O)[C@@H](CC(C)C)N(C)C(=O)CN(C)C(=O)[C@H]([C@@H](C)O)NC(=O)[C@H]([C@H](O)[C@H](C)C/C=C/CO)N(C)C(=O)[C@H](C(C)C)N(C)C(=O)[C@H](CC(C)C)NC(=O)[C@H](CC(C)C)N(C)C(=O)[C@@](O)(C(C)C)NC(=O)[C@H](C)NC(=O)[C@@H](CC(C)C)N(C)C1=O — 4.5-fold lower, 470 nM
- C/C=C/C[C@@H](C)[C@@H](O)[C@H]1C(=O)N[C@@H]([C@@H](C)O)C(=O)N(C)CC(=O)N(C)[C@H](CC(C)C)C(=O)N[C@@H]([C@@H](C)CC)C(=O)N(C)[C@H](CC(C)C)C(=O)N[C@@H](C)C(=O)N[C@H](C)C(=O)N(C)[C@@H](CC(C)C)C(=O)N(C)[C@@H](CC(C)C)C(=O)N(C)[C@@H](C(C)C)C(=O)N1C — 23-fold lower, 90 nM
- C/C=C/C[C@@H](C)[C@@H](O)[C@H]1C(=O)N[C@@H](CCC)C(=O)N(C)CC(=O)N(C)[C@H](CC(C)C)C(=O)N[C@H](C(C)C)C(=O)N(C)[C@H](CC(C)C)C(=O)N[C@@H](C)C(=O)N[C@H](C)C(=O)N(C)[C@@H](CC(C)C)C(=O)N[C@@H](CC(C)C)C(=O)N(C)[C@@H](C(C)C)C(=O)N1C — 3.2-fold lower, 660 nM
- C/C=C/C[C@@H](C)[C@@H](O)[C@H]1C(=O)N[C@@H]([C@@H](C)O)C(=O)N(C)CC(=O)N(C)[C@H](CC(C)C)C(=O)N[C@@H]([C@@H](C)CC)C(=O)N(C)[C@H](CC(C)C)C(=O)N[C@@H](C)C(=O)N[C@](O)(C(C)C)C(=O)N(C)[C@@H](CC(C)C)C(=O)N[C@@H](CC(C)C)C(=O)N(C)[C@@H](C(C)C)C(=O)N1C — 7.2-fold lower, 290 nM
- CCC[C@@H]1NC(=O)[C@H](CC(C)C)N(C)C(=O)[C@H](C(C)C)N(C)C(=O)[C@H](CC(C)C)N(C)C(=O)[C@H](CC(C)C)N(C)C(=O)[C@@H](C)NC(=O)[C@H](C)NC(=O)[C@@H](CC(C)C)N(C)C(=O)[C@H](C(C)C)NC(=O)[C@@H](CC(C)C)N(C)C(=O)CN(C)C1=O — 3.6-fold higher, 7600 nM
- CC/C=C/C[C@@H](C)[C@@H](O)[C@H]1C(=O)N[C@@H](CC)C(=O)N(C)CC(=O)N(C)[C@H](CC(C)C)C(=O)N[C@H](C(C)C)C(=O)N(C)[C@@H](C)C(=O)N[C@@H](C)C(=O)N[C@H](C)C(=O)N(C)[C@@H](CC(C)C)C(=O)N(C)[C@@H](CC(C)C)C(=O)N(C)[C@@H](C(C)C)C(=O)N1C — higher, > 10000 nM
- C/C=C/C[C@@H](C)[C@@H](O)[C@H]1C(=O)N[C@@H](CCC)C(=O)N(C)CC(=O)N(C)[C@H](CC(C)C)C(=O)N[C@H](C(C)C)C(=O)N[C@@H](CC(C)C)C(=O)N[C@@H](C)C(=O)N[C@H](C)C(=O)N(C)[C@@H](CC(C)C)C(=O)N(C)[C@@H](CC(C)C)C(=O)N(C)[C@@H](C(C)C)C(=O)N1C — 3.9-fold higher, 8100 nM
- CC/C=C/C[C@@H](C)[C@@H](O)[C@H]1C(=O)N[C@@H](CC)C(=O)N(C)CC(=O)N(C)[C@@H](Cc2ccccc2)C(=O)N[C@H](C(C)C)C(=O)N(C)[C@H](CC(C)C)C(=O)N[C@@H](C)C(=O)N[C@H](C)C(=O)N(C)[C@@H](CC(C)C)C(=O)N(C)[C@@H](CC(C)C)C(=O)N(C)[C@@H](C(C)C)C(=O)N1C — 1.9-fold higher, 4000 nM
- CC/C=C/C[C@@H](C)[C@@H](O)[C@H]1C(=O)N[C@@H](CC)C(=O)N(C)CC(=O)N(C)[C@H](CC(C)C)C(=O)N[C@H](C(C)C)C(=O)N(C)[C@H](CC(C)C)C(=O)N[C@@H](C)C(=O)N[C@H](CCCCN)C(=O)N(C)[C@@H](CC(C)C)C(=O)N(C)[C@@H](CC(C)C)C(=O)N(C)[C@@H](C(C)C)C(=O)N1C — 4.2-fold lower, 500 nM
- C/C=C/C[C@@H](C)[C@@H](O)[C@H]1C(=O)N[C@@H]([C@@H](C)O)C(=O)N(C)CC(=O)N(C)[C@H](CC(C)C)C(=O)N[C@@H](CC(C)C)C(=O)N(C)[C@H](CC(C)C)C(=O)N[C@@H](C)C(=O)N[C@](O)(C(C)C)C(=O)N(C)[C@@H](CC(C)C)C(=O)N[C@@H](CC(C)C)C(=O)N(C)[C@@H](C(C)C)C(=O)N1C — 10-fold lower, 200 nM
- C/C=C/C[C@@H](C)[C@@H](O)[C@H]1C(=O)N[C@@H](CC)C(=O)N(C)CC(=O)N(C)[C@H](CC(C)C)C(=O)N[C@H](C(C)C)C(=O)N(C)[C@H](CC(C)C)C(=O)N[C@@H](C)C(=O)N[C@H](C)C(=O)N(C)[C@@H](CC(C)C)C(=O)N[C@@H](CC(C)C)C(=O)N(C)[C@@H](C(C)C)C(=O)N1C — 3.2-fold lower, 650 nM
- CC/C=C/C[C@@H](C)[C@@H](O)[C@H]1C(=O)N[C@@H](CCC)C(=O)N(C)CC(=O)N(C)[C@H](CC(C)C)C(=O)N[C@H](C(C)C)C(=O)N(C)[C@H](CC(C)C)C(=O)N[C@@H](C)C(=O)N[C@H](C)C(=O)N(C)[C@@H](CC(C)C)C(=O)N(C)[C@@H](CC(C)C)C(=O)N(C)[C@@H](C(C)C)C(=O)N1C — within 1.5-fold, 2600 nM
- C/C=C/C[C@@H](C)[C@@H](O)[C@H]1C(=O)N[C@@H](CC)C(=O)NCC(=O)N(C)[C@H](CC(C)C)C(=O)N[C@H](C(C)C)C(=O)N(C)[C@H](CC(C)C)C(=O)N[C@@H](C)C(=O)N[C@H](CO)C(=O)N(C)[C@@H](CC(C)C)C(=O)N(C)[C@@H](CC(C)C)C(=O)N(C)[C@@H](C(C)C)C(=O)N1C — within 1.5-fold, 1900 nM
- C/C=C/C[C@@H](C)[C@@H](O)[C@H]1C(=O)N[C@@H](CC)C(=O)N(C)CC(=O)N(C)[C@H](CC(C)C)C(=O)N[C@H](C(C)C)C(=O)N[C@@H](CC(C)C)C(=O)N[C@@H](C)C(=O)N[C@H](C)C(=O)N(C)[C@@H](CC(C)C)C(=O)N[C@@H](CC(C)C)C(=O)N(C)[C@@H](C(C)C)C(=O)N1C — 5.7-fold lower, 370 nM
- C/C=C/C[C@@H](C)[C@@H](O)[C@H]1C(=O)N[C@@H](C)C(=O)N(C)CC(=O)N(C)[C@H](CC(C)C)C(=O)N[C@H](C(C)C)C(=O)N(C)[C@H](CC(C)C)C(=O)N[C@@H](C)C(=O)N[C@H](C)C(=O)N(C)[C@@H](CC(C)C)C(=O)N[C@@H](CC(C)C)C(=O)N(C)[C@@H](C(C)C)C(=O)N1C — 10-fold lower, 200 nM
- C/C=C/C[C@@H](C)[C@@H](O)[C@H]1C(=O)N[C@@H](CC)C(=O)N(C)CC(=O)N[C@@H](CC(C)C)C(=O)N[C@H](C(C)C)C(=O)N(C)[C@H](CC(C)C)C(=O)N[C@@H](C)C(=O)N[C@H](C)C(=O)N(C)[C@@H](CC(C)C)C(=O)N(C)[C@@H](CC(C)C)C(=O)N(C)[C@@H](C(C)C)C(=O)N1C — higher, > 10000 nM
- CCCCCC[C@H]1C(=O)N[C@@H](CC)C(=O)N(C)CC(=O)N(C)[C@H](CC(C)C)C(=O)N[C@H](C(C)C)C(=O)N(C)[C@H](CC(C)C)C(=O)N[C@@H](C)C(=O)N[C@H](C)C(=O)N(C)[C@@H](CC(C)C)C(=O)N(C)[C@@H](CC(C)C)C(=O)N(C)[C@@H](C(C)C)C(=O)N1C — within 1.5-fold, 1700 nM
- C/C=C/C[C@@H](C)[C@@H](O)[C@H]1C(=O)N[C@@H](CC)C(=O)N(C)CC(=O)N(C)[C@H](CC(C)C)C(=O)N[C@H](C(C)C)C(=O)N(C)[C@H](CC(C)C)C(=O)N[C@@H](C)C(=O)N[C@H](C)C(=O)N(C)[C@@H](CC(C)C)C(=O)N(C)[C@@H](CC(C)C)C(=O)N(C)[C@@H]([C@@H](C)CC)C(=O)N1C — within 1.5-fold, 2900 nM
- CC/C=C/C[C@@H](C)[C@@H](O)[C@H]1C(=O)N[C@@H]([C@@H](C)O)C(=O)N(C)CC(=O)N(C)[C@H](CC(C)C)C(=O)N[C@H](C(C)C)C(=O)N(C)[C@H](CC(C)C)C(=O)N[C@@H](C)C(=O)N[C@H](C)C(=O)N(C)[C@@H](CC(C)C)C(=O)N(C)[C@@H](CC(C)C)C(=O)N(C)[C@@H](C(C)C)C(=O)N1C — within 1.5-fold, 2200 nM
- C/C=C/C[C@@H](C)[C@@H](O)[C@H]1C(=O)N[C@@H]([C@@H](C)O)C(=O)N(C)CC(=O)N(C)[C@H](CC(C)C)C(=O)N[C@H](C(C)C)C(=O)N(C)[C@H](CC(C)C)C(=O)N[C@@H](C)C(=O)N[C@H](C)C(=O)N(C)[C@@H](CC(C)C)C(=O)N[C@@H](CC(C)C)C(=O)N(C)[C@@H](C(C)C)C(=O)N1C — within 1.5-fold, 2050 nM
- C/C=C/C[C@@H](C)[C@@H](O)[C@H]1C(=O)N[C@@H]([C@@H](C)O)C(=O)N(C)CC(=O)N(C)[C@H](CC(C)C)C(=O)N[C@@H](C(C)C)C(=O)N(C)[C@H](CC(C)C)C(=O)N[C@@H](C)C(=O)N[C@](O)(C(C)C)C(=O)N(C)[C@@H](CC(C)C)C(=O)N[C@@H](CC(C)C)C(=O)N(C)[C@@H](C(C)C)C(=O)N1C — 2.3-fold lower, 930 nM
- C/C=C/C[C@@H](C)[C@@H](O)[C@H]1C(=O)N[C@@H](CC)C(=O)N(C)CC(=O)N(C)[C@H](CC(C)C)C(=O)N[C@H](C(C)C)C(=O)N[C@@H](CC(C)C)C(=O)N[C@@H](C)C(=O)N[C@H](C)C(=O)N(C)[C@@H](CC(C)C)C(=O)N(C)[C@@H](CC(C)C)C(=O)N(C)[C@@H](C(C)C)C(=O)N1C — higher, > 10000 nM
- C/C=C/C[C@@H](C)C[C@H]1C(=O)N[C@@H](CC)C(=O)N(C)CC(=O)N(C)[C@H](CC(C)C)C(=O)N[C@H](C(C)C)C(=O)N(C)[C@H](CC(C)C)C(=O)N[C@@H](C)C(=O)N[C@H](C)C(=O)N(C)[C@@H](CC(C)C)C(=O)N(C)[C@@H](CC(C)C)C(=O)N(C)[C@@H](C(C)C)C(=O)N1C — within 1.5-fold, 2400 nM
- CC/C=C/C[C@@H](C)[C@@H](O)[C@H]1C(=O)N[C@@H](CC)C(=O)N(C)CC(=O)N(C)[C@@H]([C@@H](C)CC)C(=O)N[C@H](C(C)C)C(=O)N(C)[C@H](CC(C)C)C(=O)N[C@@H](C)C(=O)N[C@H](C)C(=O)N(C)[C@@H](CC(C)C)C(=O)N(C)[C@@H](CC(C)C)C(=O)N(C)[C@@H](C(C)C)C(=O)N1C — 2.1-fold lower, 1000 nM
- C/C=C/C[C@@H](C)[C@@H](O)[C@H]1C(=O)N[C@@H](CCC)C(=O)N(C)CC(=O)N(C)[C@H](CC(C)C)C(=O)N[C@@H](CCC)C(=O)N(C)[C@H](CC(C)C)C(=O)NC(C)C(=O)N[C@H](C)C(=O)N(C)[C@@H](CC(C)C)C(=O)N(C)[C@@H](CC(C)C)C(=O)N(C)[C@@H](C(C)C)C(=O)N1C (stereo partly specified) — 10-fold lower, 200 nM
